Results taken from ChEMBL document CHEMBL3352283, “Benzodioxane-benzamides as new bacterial cell division inhibitors” (Eur J Med Chem, 2015).
Values after ≈ are worked out from the molar mass of the structure shown. Active and inactive are the calls of the source. No cut-off for these calls is given here.

Columns and labels:
[1] = tested on: Staphylococcus aureus; test: Antibiotic activity against Staphylococcus aureus assessed as growth inhibition after 2 days by optical microscopy; type: functional; conditions: 48 h
[2] = tested on: Escherichia coli; test: Antibiotic activity against Escherichia coli DH5alpha assessed as growth inhibition after 2 days by optical microscopy; type: functional; conditions: DH5[alpha], 48 h
[3] = tested on: Staphylococcus aureus; test: Antibiotic activity against Staphylococcus aureus assessed as growth inhibition after compound washout by optical microscopy; type: functional
[4] = Therapeutic index, ratio of TD90 for human MRC5 cells to MBC for Staphylococcus aureus; type: cell-based; conditions: read-out: TI
In short: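 Therapeutic index calculated as MRC-5 TD90 (MTT assay) divided by MBC measured after washout regrowth test.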

[5] = (§1) Cytotoxicity against human MRC5 cells assessed as reduction in cell viability after 24 hrs by MTT assay; type: cell-based; conditions: MRC5 cells, read-out: TD50
In short: (§2)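 Vero or MRC-5 cells kept in DMEM with 10% heat-inactivated calf serum, 37 °C, 5% CO₂; compound-treated cells given MTT for 3 h at 37 °C, then DMSO 10 min, absorbance at 570 nm; cytotoxicity % = 100 − (sample OD/untreated OD) × 100; TD50/TD90 = dose cutting viability 50% or 90%.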

[6] = tested on: MRC5; test: as §1; type: cell-based; conditions: mrc5, 24 h; in short: as §2
[7] = (§3) Cytotoxicity against african green monkey Vero cells assessed as reduction in cell viability after 24 hrs by MTT assay; type: cell-based; conditions: chlorocebus sabaeus, Vero cells; read-out: TD50; in short: as §2
[8] = tested on: Vero; test: as §3; type: cell-based; conditions: chlorocebus sabaeus, vero, 24 h; in short: as §2
[9] = tested on: Staphylococcus aureus; test: Antibiotic activity against Staphylococcus aureus assessed as ballooning of cocci at 1 to 4 times MIC concentration by phase-contrast microscopy; type: functional, organism-based

MIC [1] [µg/mL]	MIC [2] [µg/mL]	Compound	MBC [3] [µg/mL]	selectivity ratio [4]	CC50 at 24 h [5] [µg/mL]	TD90 [6] [µg/mL]	CC50 at 24 h [7] [µg/mL]	TD90 [8] [µg/mL]	Activity [9]
> 100	> 100	CCCCCCCCCOc1ccc(F)c(C(=O)NCCNC(=O)c2c(F)ccc(OCCCCCCCCC)c2F)c1F	–	–	–	–	–	–	–
> 100	> 100	CCCCCCCCCOc1ccc(F)c(C(=O)NCCO)c1F	–	–	–	–	–	–	–
1 (≈ 2.81 µM)	> 100	NC(=O)c1c(F)ccc(OCC2COc3cc(Cl)ccc3O2)c1F (racemic)	2.5 (≈ 7.03 µM)	320	650 (≈ 1830 µM)	800	550 (≈ 1550 µM)	800	–
> 100	> 100	CCCCCCCCCOc1ccc(F)c(C#N)c1F	–	–	–	–	–	–	–
10 (≈ 29.2 µM)	20 (≈ 58.4 µM)	CCCCCCCCCOc1ccc(F)c(C(=O)NCCN)c1F	–	–	35 (≈ 102 µM)	80	60 (≈ 175 µM)	120	–
0.1 (≈ 0.334 µM)	> 100	CCCCCCCCCOc1ccc(F)c(C(N)=O)c1F	0.25 (≈ 0.835 µM)	> 800	100 (≈ 334 µM)	> 200	90 (≈ 301 µM)	> 200	–
> 100	> 100	NC(=O)c1c(F)ccc(OCCCCOCC(O)CO)c1F (stereo not given)	–	–	–	–	–	–	–
> 100	> 100	CCCCCCCCCOc1ccc(F)c(C2=NCCO2)c1F	–	–	–	–	–	–	–
> 100	> 100	NCC(O)COCCCCOc1ccc(F)c(C(N)=O)c1F (racemic)	–	–	–	–	–	–	–
20 (≈ 54.9 µM)	> 100	NCCNC(=O)c1c(F)ccc(OCC2COc3ccccc3O2)c1F (stereo not given)	40 (≈ 110 µM)	–	–	–	–	–	–

Compound	MIC [1] [µg/mL]	MIC [2] [µg/mL]	MBC [3] [µg/mL]	selectivity ratio [4]	CC50 at 24 h [5] [µg/mL]	TD90 [6] [µg/mL]	CC50 at 24 h [7] [µg/mL]	TD90 [8] [µg/mL]	Activity [9]
NC(=O)c1c(F)ccc(OC[C@@H]2COc3ccc(Cl)cc3O2)c1F	0.25 (≈ 0.703 µM)	> 100	0.5 (≈ 1.41 µM)	> 1600	600 (≈ 1690 µM)	> 800	> 200	> 200	–
NC(=O)c1c(F)ccc(OCC2COc3ccccc3O2)c1F (racemic)	5 (≈ 15.6 µM)	> 100	80 (≈ 249 µM)	–	–	–	–	–	–
NC(=O)c1c(F)ccc(OC[C@H]2COc3ccc(Cl)cc3O2)c1F	1 (≈ 2.81 µM)	> 100	2.5 (≈ 7.03 µM)	> 320	400 (≈ 1120 µM)	> 800	> 200	> 200	–
NC(=O)c1c(F)ccc(OCC2COc3ccc(Cl)cc3O2)c1F (racemic)	0.5 (≈ 1.41 µM)	> 100	0.5 (≈ 1.41 µM)	> 1600	500 (≈ 1410 µM)	> 800	450 (≈ 1270 µM)	> 800	Active
